Measured values published in ChEMBL document CHEMBL1137781, “Synthesis and preclinical evaluation of novel PET probes for P-glycoprotein function and expression” (J Med Chem, 2009).

Experiments:
Conditions in all cases: in vivo
[1] = Biodistribution in 15 mg/kg unlabeled 6,7-dimethoxy-2-(3-(5-methoxy-3,4-dihydronaphthalen-1(2H)-ylidene)propyl)-1,2,3,4-tetrahydroisoquinoline pretreated Wistar rat cingulate cortex at 13+/-2 MBq, iv after 80 mins; type: ADME, organism-based; parameters: dose 15 mg/kg, route intravenous
Procedure, shortened: (§1)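 Male Wistar rats given saline or unlabeled compound via tail vein: 15 mg/kg, dissolved at 10 mg/mL in saline with 35% ethanol. [11C] tracer (8-15 MBq) then given via penile vein. After microPET scanning the anesthetized rats were killed. Tissues were excised and weighed, and blood was spun for plasma and cell fraction. γ counting with decay correction. Results as SUV (tissue MBq/g × body weight/injected dose).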

[2] = system: Ileum; assay: Biodistribution in 15 mg/kg unlabeled 6,7-dimethoxy-2-(3-(5-methoxy-3,4-dihydronaphthalen-1(2H)-ylidene)propyl)-1,2,3,4-tetrahydroisoquinoline pretreated Wistar rat ileum at 13+/-2 MBq, iv after 80 mins; type: ADME, organism-based; parameters: dose 15 mg/kg, route intravenous; procedure, shortened: as §1
[3] = system: Colon; assay: Biodistribution in 15 mg/kg unlabeled 6,7-dimethoxy-2-(3-(5-methoxy-3,4-dihydronaphthalen-1(2H)-ylidene)propyl)-1,2,3,4-tetrahydroisoquinoline pretreated Wistar rat colon at 13+/-2 MBq, iv after 80 mins; type: ADME, organism-based; parameters: dose 15 mg/kg, route intravenous; procedure, shortened: as §1
[4] = system: Pons; assay: Biodistribution in 15 mg/kg unlabeled 6,7-dimethoxy-2-(3-(5-methoxy-3,4-dihydronaphthalen-1(2H)-ylidene)propyl)-1,2,3,4-tetrahydroisoquinoline pretreated Wistar rat pons at 13+/-2 MBq, iv after 80 mins; type: ADME, organism-based; parameters: dose 15 mg/kg, route intravenous; procedure, shortened: as §1
[5] = system: Heart; assay: Biodistribution in Wistar rat heart at 11+/-2 MBq, iv after 80 mins; type: ADME, organism-based
Procedure, shortened: (§2)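 Male Wistar rats (12 h light/dark, chow ad libitum) were fitted with a femoral arterial cannula under isoflurane. They were pretreated via tail vein with saline, cyclosporin A (50 mg/kg), or nonradioactive tracer compound (15 mg/kg; 10 mg/mL in saline with 35% ethanol). The 11C tracer was then given via penile vein, followed by 76 min microPET. Animals were then terminated; excised tissues were weighed and gamma-counted with decay correction. Values are SUVs (tissue MBq/g × body weight g / injected MBq).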

[6] = system: Duodenum; assay: Biodistribution in Wistar rat duodenum at 11+/-2 MBq, iv after 80 mins; type: ADME, organism-based; procedure, shortened: as §2
[7] = system: Plasma; assay: Biodistribution in 15 mg/kg unlabeled 6,7-dimethoxy-2-(3-(5-methoxy-3,4-dihydronaphthalen-1(2H)-ylidene)propyl)-1,2,3,4-tetrahydroisoquinoline pretreated Wistar rat plasma at 13+/-2 MBq, iv after 80 mins; type: ADME, organism-based; parameters: dose 15 mg/kg, route intravenous; procedure, shortened: as §1
[8] = system: Kidney; assay: Biodistribution in Wistar rat kidney at 11+/-2 MBq, iv after 80 mins; type: ADME, organism-based; procedure, shortened: as §2
[9] = system: Bone; assay: Biodistribution in 15 mg/kg unlabeled 6,7-dimethoxy-2-(3-(5-methoxy-3,4-dihydronaphthalen-1(2H)-ylidene)propyl)-1,2,3,4-tetrahydroisoquinoline pretreated Wistar rat bone at 13+/-2 MBq, iv after 80 mins; type: ADME, organism-based, Bone element; parameters: dose 15 mg/kg, route intravenous; procedure, shortened: as §1
[10] = Biodistribution in Wistar rat bulbus olfactorius at 11+/-2 MBq, iv after 80 mins; type: ADME, organism-based, Olfactory bulb
[11] = Biodistribution in 15 mg/kg unlabeled 6,7-dimethoxy-2-(3-(5-methoxy-3,4-dihydronaphthalen-1(2H)-ylidene)propyl)-1,2,3,4-tetrahydroisoquinoline pretreated Wistar rat frontal cortex at 13+/-2 MBq, iv after 80 mins; type: ADME, organism-based; parameters: dose 15 mg/kg, route intravenous; procedure, shortened: as §1
[12] = system: Ileum; assay: Biodistribution in Wistar rat ileum at 11+/-2 MBq, iv after 80 mins; type: ADME, organism-based; procedure, shortened: as §2
[13] = Biodistribution in Wistar rat parietal/temporal/occipital cortex at 11+/-2 MBq, iv after 80 mins; type: ADME, organism-based; procedure, shortened: as §2
[14] = system: Hippocampus; assay: Biodistribution in 15 mg/kg unlabeled 6,7-dimethoxy-2-(3-(5-methoxy-3,4-dihydronaphthalen-1(2H)-ylidene)propyl)-1,2,3,4-tetrahydroisoquinoline pretreated Wistar rat hippocampus at 13+/-2 MBq, iv after 80 mins; type: ADME, organism-based; parameters: dose 15 mg/kg, route intravenous; procedure, shortened: as §1
[15] = system: Spleen; assay: Biodistribution in 15 mg/kg unlabeled 6,7-dimethoxy-2-(3-(5-methoxy-3,4-dihydronaphthalen-1(2H)-ylidene)propyl)-1,2,3,4-tetrahydroisoquinoline pretreated Wistar rat spleen at 13+/-2 MBq, iv after 80 mins; type: ADME, organism-based; parameters: dose 15 mg/kg, route intravenous; procedure, shortened: as §1
[16] = system: Pons; assay: Biodistribution in Wistar rat pons at 11+/-2 MBq, iv after 80 mins; type: ADME, organism-based
[17] = Biodistribution in Wistar rat entorhinal cortex at 11+/-2 MBq, iv after 80 mins; type: ADME, organism-based; procedure, shortened: as §2
[18] = system: Muscle tissue; assay: Biodistribution in 15 mg/kg unlabeled 6,7-dimethoxy-2-(3-(5-methoxy-3,4-dihydronaphthalen-1(2H)-ylidene)propyl)-1,2,3,4-tetrahydroisoquinoline pretreated Wistar rat muscle at 13+/-2 MBq, iv after 80 mins; type: ADME, organism-based; parameters: dose 15 mg/kg, route intravenous; procedure, shortened: as §1
[19] = Biodistribution in Wistar rat red blood cells at 11+/-2 MBq, iv after 80 mins; type: ADME, organism-based, Erythrocyte
[20] = system: Lung; assay: Biodistribution in 15 mg/kg unlabeled 6,7-dimethoxy-2-(3-(5-methoxy-3,4-dihydronaphthalen-1(2H)-ylidene)propyl)-1,2,3,4-tetrahydroisoquinoline pretreated Wistar rat lung at 13+/-2 MBq, iv after 80 mins; type: ADME, organism-based; parameters: dose 15 mg/kg, route intravenous; procedure, shortened: as §1
[21] = system: Brain; assay: Biodistribution in Wistar rat brain at 11+/-2 MBq, iv after 56 mins; type: ADME, organism-based
[22] = system: Cerebellum; assay: Biodistribution in 15 mg/kg unlabeled 6,7-dimethoxy-2-(3-(5-methoxy-3,4-dihydronaphthalen-1(2H)-ylidene)propyl)-1,2,3,4-tetrahydroisoquinoline pretreated Wistar rat cerebellum at 13+/-2 MBq, iv after 80 mins; type: ADME, organism-based; parameters: dose 15 mg/kg, route intravenous; procedure, shortened: as §1
[23] = Biodistribution in 15 mg/kg unlabeled 6,7-dimethoxy-2-(3-(5-methoxy-3,4-dihydronaphthalen-1(2H)-ylidene)propyl)-1,2,3,4-tetrahydroisoquinoline pretreated Wistar rat bulbus olfactorius at 13+/-2 MBq, iv after 80 mins; type: ADME, organism-based, Olfactory bulb; parameters: dose 15 mg/kg, route intravenous; procedure, shortened: as §1
[24] = Biodistribution in 15 mg/kg unlabeled 6,7-dimethoxy-2-(3-(5-methoxy-3,4-dihydronaphthalen-1(2H)-ylidene)propyl)-1,2,3,4-tetrahydroisoquinoline pretreated Wistar rat fat at 13+/-2 MBq, iv after 80 mins; type: ADME, organism-based, Adipose tissue; parameters: dose 15 mg/kg, route intravenous; procedure, shortened: as §1
[25] = system: Lung; assay: Biodistribution in Wistar rat lung at 11+/-2 MBq, iv after 80 mins; type: ADME, organism-based; procedure, shortened: as §2
[26] = Biodistribution in Wistar rat medulla at 11+/-2 MBq, iv after 80 mins; type: ADME, organism-based, Medulla of organ; procedure, shortened: as §2

SUV [1]: 0.31
SUV [2]: 0.91
SUV [3]: 0.74
SUV [4]: 0.5
SUV [5]: 0.48
SUV [6]: 3.06
SUV [7]: 0.56
SUV [8]: 1.53
SUV [9]: 0.81
SUV [10]: 0.64
SUV [11]: 0.37
SUV [12]: 1.94
SUV [13]: 0.65
SUV [14]: 0.44
SUV [15]: 1.72
SUV [16]: 0.6
SUV [17]: 0.55
SUV [18]: 0.45
SUV [19]: 0.24
SUV [20]: 2.13
SUV [21]: 0.88
SUV [22]: 0.4
SUV [23]: 0.4
SUV [24]: 0.36
SUV [25]: 1.34
SUV [26]: 0.46
SMILES: COc1cc2c(cc1OC)CN(CC/C=C1\CCCc3c(O[11CH3])cccc31)CC2
